Source: PubChem BioAssay
A number with no mark means an inactive call. Inconclusive results are not listed. Activity calls are given as the source filed them.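 How the source made its calls, unless noted: active means inhibition over a set limit, the all-compound mean plus 3 SD, in both replicate runs; inconclusive means over that limit in just one replicate run; inactive means at or under that limit in both runs.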

Key:
[1] = OD615 S. cerevisiae growth inhibition, permissive medium, pilot counter-assay, permissive growth control for S. cerevisiae lifespan shortening project (AID 705;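 active means growth inhibition above 25% in both replicates, a cutoff set 3 SD above the mean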); conditions: OD615, 24 h, at 10 µM, hits give high values
How it was run: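 assay system = Saccharomyces cerevisiae strain carrying genetically modified DeaD replicative-lifespan system | technique = absorbance (optical density) at 615 nm | buffer or medium = permissive raffinose/galactose medium | timing = cells pre-grown 4 h, then 24 h compound exposure, 30 °C humidified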

[2] = Restrictive medium S. cerevisiae growth inhibition, OD615, pilot screen of yeast lifespan reduction project, restrictive growth control (AID 706;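 active means growth inhibition above a set limit, 3 SD over mean compound inhibition, in both replicates, cut at about 43% in these data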;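 further: modified DeaD lifespan yeast strain shifted to restrictive glucose medium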); conditions: OD615, 48 h, at 10 µM, hits give high values
How it was run: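 System: modified S. cerevisiae. Buffer or medium: CSMM-D glucose medium. Incubation: 4 h pre-growth plus 48 h compound exposure, 30 °C. Detection: absorbance (optical density) measured at 615 nm.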

[3] = viability gain of MRP-1-high H69AR cells under doxorubicin, pilot screen, MRP-1 activator project, CellTiter-Glo, duplicate (AID 807;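 active means viability increase at or above a cutoff of the median across tested compounds plus 3 SD, cut at about 8.5% in these data, passing the limit was not always enough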;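 further: compound pretreatment 18-22 h then 72 h combined with doxorubicin; 0% = doxorubicin alone and 100% = vehicle without doxorubicin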); conditions: H69AR viability with doxorubicin, CellTiter-Glo luminescence; at 10 µM; hits give high values
[4] = growth suppression of beta-catenin knockout HCT116, pilot screen, human colon tumor cells (AID 823;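 active means cell viability at or below a set limit in both duplicate runs, the limit being the all-compound median minus 4 SD, cut at about 23% in these data, passing the limit was not always enough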;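 further: 0% = wells killed by 20 µM Hyamine and 100% = untreated DMSO cell wells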); conditions: CellTiter-Glo, 60 h, at 10 µM, hits give low values
[5] = growth suppression of PTEN-deleted HCT116, pilot screen, cell-based, HCT116 clonal line, CellTiter-Glo (AID 824;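 active means viability at or below 27.92% in each of two runs, the all-compound median minus 4 SD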;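 further: 0% = 20 µM Hyamine control and 100% = vehicle cell control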); conditions: 60 h, at 10 µM, hits give low values
[6] = inhibitors of the yeast RAM network, pilot screen, dse1pr::URA3 reporter, 5-FOA selection (AID 869);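 further: 0% = DMSO wells with no growth and 100% = 10 µM 1-NA-PP1 with full growth; RAM network block rescues cells from 5-FOA so hits raise OD615 growth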; conditions: S. cerevisiae dse1pr::URA3 5-FOA growth, OD615, 2 d; at 10 µM; hits give high values; strain carries analog-sensitive mutant Cbk1 kinase
[7] = RAM signaling pathway blockade in yeast – S. cerevisiae, Pdr1DBD-CYC8 efflux-inhibited sensitized strain, primary screen (AID 1298;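 active means RAM network inhibition above 8.4% in each of two replicates, 3 SD over the compound average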;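 further: 0% = DMSO untreated cells without growth and 100% = 10 µM 1-NA-PP1 full growth; higher means more yeast growth rescued from 5-FOA killing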); conditions: S. cerevisiae cbk1-as DSE1-URA3 strain, 5-FOA growth OD615, 2 d; at 50 µM; hits give high values

Row | Compound | growth inhibition [1] | growth inhibition [2] | viability increase [3] | viability [4] | viability [5] | inhibition [6] | RAM network inhibition [7]
1 | CCN1CCN(CCNC(=O)C2CCN(Cc3nc(-c4ccc(Cl)cc4)oc3C)CC2)CC1 | -6.21% | -7.59% | -3.29% | 62.3% | 70.1% | 1.29% | 3.67%
2 | COc1ccc2c(c1)C(=O)CC(c1ccccc1F)O2 (configuration not stated) | -12% | -1.22% | -3.63% | 65.4% | 74.3% | 1.22% | 5.83%
3 | CC(C)N(Cc1nc(-c2ccccc2)no1)C(=O)c1ccc(Cl)cc1 | -9.85% | -12% | 2.12% | 80.7% | 76.2% | 3.25% | 6.42%
4 | CCOC(=O)c1sc(NCCNc2nc(C)c(C(=O)OCC)s2)nc1C | 2.36% | -21.8% | -3.12% | 94.1% | 89% | 0.595% | 5.86%
5 | COc1ccc(NC(=O)Nc2ccc3c(c2)N(C)C(=O)CS3)cc1OC | -18.9% | -18.2% | -4.94% | 88% | 75.9% | 2.05% | 5.75%
6 | CCOC(=O)c1ccccc1NC(=O)CC1SC(=NC)N(C)C1=O (configuration not stated) | -10.3% | -22.9% | -2% | 102% | 96.2% | 2.04% | 4.34%
7 | CCOc1ccc(S(=O)(=O)N(CC(=O)O)c2ccccc2)cc1 | -1.83% | -7.26% | -2.11% | 102% | 93.6% | 1.07% | 2.61%
8 | Cc1cc(Nc2cccc(Cl)c2C)n2ncnc2n1 | -2.94% | -1.32% | -1.11% | 94.2% | 95% | 2.26% | 2.35%
9 | CC12CCC(C(=O)NCc3ccco3)(OC1=O)C2(C)C (configuration not stated) | -9.57% | -9.65% | -2.96% | 98.3% | 93.2% | 1.42% | -0.27%
10 | COc1ccc(-n2c(Cc3cc(=O)[nH]c(=O)[nH]3)nnc2SCC(=O)NC2CCCC2)cc1 | -0.575% | 2.41% | 1.47% | 104% | 107% | 0.535% | 3.15%
11 | COc1ccc(NC(=O)C2CCCN(S(=O)(=O)c3cccnc3)C2)c(OC)c1 (configuration not stated) | -9.3% | -2.6% | 1.08% | 104% | 97.1% | 1.57% | -0.22%
12 | C#CC(C)(C)NC(=O)CSc1nc2c(c(=O)n(C)c(=O)n2C)n1CCCC | -15.3% | -13.7% | 1.86% | 102% | 89.4% | 2.11% | 1.45%
13 | Cc1ccc(C)c(NC(=O)CSc2nnc(-c3ccccc3)n2N)c1 | -4.36% | -8.22% | -1.93% | 109% | 90.1% | 1.5% | 3.95%
14 | CC(C)N1CCc2c(sc(NC(=O)c3ccc(S(=O)(=O)N4CCOCC4)cc3)c2C(N)=O)C1 | -2.23% | -11.5% | -3.25% | 92.6% | 88.7% | 2.21% | 1.28%
15 | CCOC(=O)c1c(CN(CC)CC)oc2cc(Br)c(O)cc12 | -0.115% | 0.915% | -3.81% | 78.2% | 81.6% | -0.04% | 3.43%
16 | COc1ccc(OCC(=O)Nc2ccccc2OC)cc1 | 11.4% | 7.31% | -4.87% | 105% | 101% | 0.82% | -2.32%
17 | Cn1c(C(=O)N2CCCCCC2)cc2c(=O)n(C)c3ccccc3c21 | -8.92% | -2.14% | -3.27% | 94.9% | 92.3% | 1.33% | 4.52%
18 | Cc1n[nH]c(=O)nc1NCc1ccccc1 | -8.25% | -29% | -0.55% | 95% | 93.9% | 1.48% | 0.91%

Row | Compound | growth inhibition [1] | growth inhibition [2] | viability increase [3] | viability [4] | viability [5] | inhibition [6] | RAM network inhibition [7]
19 | Cc1ccc(-c2nnc3ccc(SC(C)C(=O)O)nn23)cc1 (configuration not stated) | 13.9% | 60.9% (active) | -1.29% | 99.1% | 97.8% | 2.31% | 3.9%
20 | Cc1ccccc1-n1c(SC/C(O)=C(\C#N)c2nc3ccccc3[nH]2)nnc1-c1ccncc1 | 2.37% | 19.1% | -3.4% | 93.5% | 81.7% | 2.92% | 2.28%
21 | O=C(CSc1nccc2ccccc12)N1CCN(c2ccccn2)CC1 | -3.48% | 8.46% | -2.78% | 97.5% | 99.8% | 0.295% | -0.26%
22 | Cc1cc(C2N=C(N)Nc3nc4ccccc4n32)c(C)n1-c1ccccc1Cl (configuration not stated) | -0.255% | -33.7% | -4.14% | 9.19% (active) | 16.7% (active) | 2.92% | 3.79%
23 | CCOC(=O)C1CCCN(C(=O)c2cn(C)c3ccc(S(=O)(=O)N(C)C)cc3c2=O)C1 (configuration not stated) | -5.1% | -1.87% | 0.59% | 97.8% | 105% | 0.48% | 6.85%
24 | CCn1c(=NC(=O)CSC(C)=O)sc2cc(OC)ccc21 | -22.8% | 7.25% | -5.19% | 64.1% | 77.2% | 1.25% | 2.46%
25 | CCCC(=O)Nc1nc2ccc(OC)cc2s1 | -15.5% | -17.6% | 1.29% | 93.8% | 80.7% | 0.5% | 2.32%
26 | CCOC(=O)c1ccc(NS(=O)(=O)c2cc(-c3nnnn3CC)ccc2OC)cc1 | -0.78% | -5.39% | -2.01% | 92.5% | 90.2% | 1.56% | 6.36%
27 | COc1ccc(C2C(C(=O)N3CCCC3)c3cc(OC)c(OC)cc3C(=O)N2C)cc1OC (configuration not stated) | -6.69% | -25.4% | -1.65% | 105% | 100% | 1.54% | 2.23%
28 | CC1CCc2nn(CC(=O)NC3CCCC3)cc2C1 (configuration not stated) | 0.6% | 10.9% | -1.14% | 105% | 92.9% | 0.925% | 0.63%
29 | O=C(CCn1c(=O)oc2ccccc21)Nc1cccc(Cl)c1 | -14.4% | -11% | 0.42% | 92.8% | 96.4% | 2.17% | 2.21%
30 | O=C(NCc1ccco1)c1cnccn1 | 3.99% | 5.22% | -2.25% | 98.7% | 101% | 2.81% | -0.25%
31 | COc1cccc(-n2nnc3c(=O)n(Cc4cccc(C)c4)cnc32)c1 | -8.22% | -5.66% | 0.31% | 104% | 89.7% | 0.335% | 5.49%
32 | CC1CCCCN1C(=O)CSCC(=O)Nc1nc(-c2cccs2)cs1 (configuration not stated) | 2.07% | -3.92% | -4.62% | 99.2% | 94.6% | 0.505% | 1.69%
33 | Cc1noc(C)c1S(=O)(=O)NCc1ccc2c(c1)OCO2 | -1.3% | -6.16% | -1.12% | 97.5% | 93.6% | 2.77% | 0.27%
34 | NC(=O)SCC(=O)Nc1ccc(Cl)c(Cl)c1 | -0.33% | 4.16% | -7.83% | 38% | 42.8% | 2.52% | 4.56%
35 | CCC(C)NC(=O)CS(=O)Cc1nc(-c2ccccc2C)oc1C (configuration not stated) | 1.69% | 12.7% | -2.38% | 96.1% | 95.2% | 1.9% | 9.39%
36 | Cc1noc(NS(=O)(=O)c2ccc(NC(=O)CSc3nc4c(cc3C#N)CCC4)cc2)c1C | 4.79% | 48% (active) | 1.01% | 107% | 98.3% | 0.805% | 8.22%
